Test results as given in ChEMBL document CHEMBL1148134, “Differentiation- and apoptosis-inducing activities by pentacyclic triterpenes on a mouse melanoma cell line” (J Nat Prod, 2002).
Activity calls are given as the source filed them. No cut-off for these calls is given here.

Experiments:
B16 [1] = experiment: Induction of melanogenesis in mouse B16 2F2 cells assessed as intracellular melanin content after 3 days; assay type: functional; details: B16, 72 h, read-out: ED50 (the source's name)
In short: (§1)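 Aliquots of 1 × 10^5 B16 2F2 cells in 1 mL incubated 3 days (72 h) across a triterpene concentration range, including 1.0 and 10 µM. Intracellular melanin content measured per previously described method. ED50 derived from dose-response curves of melanogenesis up-regulation.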

B16 [2] = experiment: Growth inhibition of mouse B16 2F2 cells after 3 days; assay type: functional, cell-based; details: B16, 72 h
In short: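 B16 2F2 melanoma subclone, 1 × 10^5 cells per 1 mL aliquot, exposed to a range of triterpene concentrations for 3 days. Viable cells counted as in earlier work. IC50 = concentration giving 50% growth inhibition.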

B16 [3] = experiment: Induction of apoptosis in mouse B16 2F2 cells assessed as condensation and fragmentation of nuclei at 10 uM after 48 hrs by Hoechst 33258 staining based fluorescence microscopy; assay type: functional
In short: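 B16 2F2 cells held with or without triterpene at 10 µM for 48 h, collected, washed in PBS, fixed in 1% glutaraldehyde, then stained 30 min with 50 µM Hoechst 33258. Nuclear condensation/fragmentation scored by fluorescence microscopy, apoptotic cells counted manually on at least 200 cells.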

B16 [4] = experiment: Induction of melanogenesis in mouse B16 2F2 cells assessed as intracellular melanin content up to 10 uM after 3 days; assay type: functional, cell-based; in short: as §1

Row | SMILES | EC50 (B16 [1]) | IC50 (B16 [2]) | Activity (B16 [3]) | Activity (B16 [4])
1 | C[C@H]1[C@H](C)CC[C@]2(C)CC[C@]3(C)C(=CC[C@@H]4[C@@]5(C)CC[C@H](O)C(C)(C)[C@@H]5CC[C@]43C)[C@H]12 | > 50 µM | 50 µM | – | –
2 | CC1(C)CC[C@]2(C)CC[C@]3(C)C(=CC[C@@H]4[C@@]5(C)CCC(=O)C(C)(C)[C@@H]5CC[C@]43C)[C@@H]2C1 | > 50 µM | 38.7 µM | – | –
3 | C[C@H]1[C@H](C)CC[C@]2(C)CC[C@]3(C)C(=CC[C@@H]4[C@@]5(C)CCC(=O)C(C)(C)[C@@H]5CC[C@]43C)[C@H]12 | > 50 µM | 40.3 µM | – | –
4 | C=C(C)[C@@H]1CC[C@]2(COC(C)=O)CC[C@]3(C)[C@H](CC[C@@H]4[C@@]5(C)CC[C@H](OC(C)=O)C(C)(C)[C@@H]5CC[C@]43C)[C@@H]12 [BETULIN DIACETATE] | 3.4 µM | 36.8 µM | – | –
5 | C=C(C)[C@@H]1CC[C@]2(C=O)CC[C@]3(C)[C@H](CC[C@@H]4[C@@]5(C)CC[C@H](O)C(C)(C)[C@@H]5CC[C@]43C)[C@@H]12 [BETULINALDEHYDE] | 3.3 µM | 6.4 µM | 70.4% | –
6 | C=C(C)[C@@H]1CC[C@]2(C(=O)O)CC[C@]3(C)[C@H](CC[C@@H]4[C@@]5(C)CC[C@H](O)C(C)(C)[C@@H]5CC[C@]43C)[C@@H]12 [BETULINIC ACID] | 4.1 µM | 7.9 µM | – | –
7 | C=C(C)[C@@H]1CC[C@]2(CO)CC[C@]3(C)[C@H](CC[C@@H]4[C@@]5(C)CC[C@H](O)C(C)(C)[C@@H]5CC[C@]43C)[C@@H]12 [BETULIN] | 4.8 µM | 27.4 µM | – | –
8 | C=C(C)[C@@H]1CC[C@]2(C=O)CC[C@]3(C)[C@H](CC[C@@H]4[C@@]5(C)CCC(=O)C(C)(C)[C@@H]5CC[C@]43C)[C@@H]12 [BETULONAL] | 0.35 µM | 4.1 µM | – | –
9 | C=C(C)[C@@H]1CC[C@]2(CO)CC[C@]3(C)[C@H](CC[C@@H]4[C@@]5(C)CCC(=O)C(C)(C)[C@@H]5CC[C@]43C)[C@@H]12 [BETULONE] | 0.19 µM | 29.3 µM | – | –
10 | CC1(C)CC[C@]2(CO)CC[C@]3(C)C(=CC[C@@H]4[C@@]5(C)CC[C@H](O)C(C)(C)[C@@H]5CC[C@]43C)[C@@H]2C1 [ERYTHRODIOL] | > 50 µM | 33.4 µM | – | –
11 | C=C(C)[C@@H]1CC[C@]2(C)CC[C@]3(C)[C@H](CC[C@@H]4[C@@]5(C)CCC(=O)C(C)(C)[C@@H]5CC[C@]43C)[C@@H]12 [LUPENONE] | 0.35 µM | 25.4 µM | – | –
12 | C=C(C)[C@@H]1CC[C@]2(C)CC[C@]3(C)[C@H](CC[C@@H]4[C@@]5(C)CC[C@H](OC(C)=O)C(C)(C)[C@@H]5CC[C@]43C)[C@@H]12 [LUPENYL ACETATE] | 7.5 µM | 22.7 µM | – | –
13 | C=C(C)[C@@H]1CC[C@]2(C)CC[C@]3(C)[C@H](CC[C@@H]4[C@@]5(C)CC[C@H](O)C(C)(C)[C@@H]5CC[C@]43C)[C@@H]12 [LUPEOL] | 9.9 µM | 38 µM | – | –
14 | C=C(C)[C@@H]1CC[C@]2(C(=O)OC)CC[C@]3(C)[C@H](CC[C@@H]4[C@@]5(C)CC[C@H](O)C(C)(C)[C@@H]5CC[C@]43C)[C@@H]12 [METHYL BETULINATE] | 2.5 µM | 4.9 µM | – | –
15 | CC1(C)CC[C@]2(C(=O)O)CC[C@]3(C)C(=CC[C@@H]4[C@@]5(C)CC[C@H](O)C(C)(C)[C@@H]5CC[C@]43C)[C@@H]2C1 [OLEANOLIC_ACID] | – | 4.8 µM | – | inactive
16 | C[C@H]1[C@H](C)CC[C@]2(C(=O)O)CC[C@]3(C)C(=CC[C@@H]4[C@@]5(C)CC[C@H](O)C(C)(C)[C@@H]5CC[C@]43C)[C@H]12 [URSOLIC ACID] | – | 3.1 µM | – | inactive
17 | C[C@H]1[C@H](C)CC[C@]2(CO)CC[C@]3(C)C(=CC[C@@H]4[C@@]5(C)CC[C@H](O)C(C)(C)[C@@H]5CC[C@]43C)[C@H]12 [UVAOL] | > 50 µM | 46.8 µM | – | –
18 | CC1(C)CC[C@]2(C)CC[C@]3(C)C(=CC[C@@H]4[C@@]5(C)CC[C@H](O)C(C)(C)[C@@H]5CC[C@]43C)[C@@H]2C1 [beta-AMYRIN] | > 50 µM | 48.8 µM | – | –
